pKi: −log10 of the molar value. Active and inactive are the calls of the source. The rule behind the calls is not given here.
Key:
[1] = biological target: Bcl-xL/BAK (Homo sapiens, UniProt Q07817); assay: Inhibition of His-tagged Bcl-xL/5-carboxyfluorescein-Bak (unknown origin) after 1 hr by fluorescence polarization assay; type: protein assay
Procedure, shortened: (§1)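 Fluorescence polarization competition: a small molecule competes with a fluorescent-tagged BH3 peptide (Bak for Bcl-xL, Bid for Mcl-1) for binding to the anti-apoptotic protein. Run in triplicate.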

[2] = biological target: Induced myeloid leukemia cell differentiation protein Mcl-1/BH3-interacting domain death agonist (Homo sapiens, UniProt Q07820); assay: Inhibition of His-tagged Mcl-1/5-carboxyfluorescein-Bid (unknown origin) after 1 hr by fluorescence polarization assay; type: protein assay; procedure, shortened: as §1
[3] = system: HCT-116; assay: Cytotoxicity against human HCT116 cells assessed as decrease in cell viability after 72 hrs by resazurin dye based fluorescence assay; type: functional
[4] = biological target: T1, BH3-interacting domain death agonist (Homo sapiens) (UniProt P55957); assay: Binding affinity to Bid (unknown origin) assessed as induction of chemical shift perturbations by NMR titration method
T1 sequence (whole entry): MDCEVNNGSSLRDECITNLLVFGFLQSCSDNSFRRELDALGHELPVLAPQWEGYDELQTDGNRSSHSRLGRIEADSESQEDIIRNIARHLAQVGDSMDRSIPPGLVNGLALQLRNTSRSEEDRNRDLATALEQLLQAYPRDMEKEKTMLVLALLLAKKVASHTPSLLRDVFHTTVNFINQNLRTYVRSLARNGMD

[5] = biological target: T1, BH3-interacting domain death agonist (Homo sapiens); assay: Binding affinity to Bid (unknown origin) assessed as micelles formation at 0.25 to 5 equivalent by 1H NMR spectra analysis
[6] = biological target: T1, BH3-interacting domain death agonist (Homo sapiens); assay: Binding affinity to Bid (unknown origin) at 2 equivalent assessed as interaction at Asp16/Ser17/Met18/Asp19 and Arg20 residues by 2D 1H-1H TOCSY analysis
[7] = biological target: Induced myeloid leukemia cell differentiation protein Mcl-1 (Homo sapiens) (UniProt Q07820); assay: Binding affinity to Mcl-1 (unknown origin) assessed as effect on protein HN resonances at 1.5 equivalent by HSQC 1H-15N NMR spectroscopy
[8] = biological target: Bcl-2-like protein 1 (Homo sapiens) (UniProt Q07817); assay: Binding affinity to Bcl-XL (unknown origin) assessed as effect on protein HN resonances at 1.5 equivalent by HSQC 1H-15N NMR spectroscopy
Procedure, shortened: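 Ligand titration into Bcl-xL, followed by 1H-15N HSQC spectra recorded on an 800 MHz spectrometer with a 5 mm z-gradient TCI cryoprobe.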

Sequence of Induced myeloid leukemia cell differentiation protein Mcl-1/BH3-interacting domain death agonist (Q07820 whole entry, one chain of several, the tested form may be a part): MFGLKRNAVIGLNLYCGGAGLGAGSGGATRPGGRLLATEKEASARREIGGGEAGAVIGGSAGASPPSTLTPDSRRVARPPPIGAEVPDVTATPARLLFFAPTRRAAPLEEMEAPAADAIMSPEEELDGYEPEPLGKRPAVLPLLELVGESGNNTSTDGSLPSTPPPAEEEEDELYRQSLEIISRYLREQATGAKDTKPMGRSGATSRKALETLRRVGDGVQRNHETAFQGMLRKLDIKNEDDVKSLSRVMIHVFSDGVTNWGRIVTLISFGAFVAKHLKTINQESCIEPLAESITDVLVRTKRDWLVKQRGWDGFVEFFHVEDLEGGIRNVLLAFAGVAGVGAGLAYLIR
Sequence of Bcl-xL/BAK (Q07817 whole entry): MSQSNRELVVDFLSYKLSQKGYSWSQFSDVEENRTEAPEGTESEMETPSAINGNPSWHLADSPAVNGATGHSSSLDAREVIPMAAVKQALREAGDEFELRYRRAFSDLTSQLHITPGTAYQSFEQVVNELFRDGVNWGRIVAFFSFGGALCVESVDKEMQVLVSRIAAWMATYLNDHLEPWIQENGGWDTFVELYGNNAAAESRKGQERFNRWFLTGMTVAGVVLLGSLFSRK
Sequence of Bcl-xL/BAK (Q16611 whole entry, further chain): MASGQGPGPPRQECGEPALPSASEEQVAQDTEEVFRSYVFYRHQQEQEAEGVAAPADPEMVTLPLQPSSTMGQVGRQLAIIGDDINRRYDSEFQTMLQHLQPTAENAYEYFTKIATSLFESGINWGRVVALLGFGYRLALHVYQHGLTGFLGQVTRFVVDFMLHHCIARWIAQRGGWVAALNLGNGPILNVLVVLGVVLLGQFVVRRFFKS
Sequence of Induced myeloid leukemia cell differentiation protein Mcl-1 (Homo sapiens) (Q07820 whole entry): as the sequence (Q07820 whole entry, one chain of several, the tested form may be a part) above
Sequence of Bcl-2-like protein 1 (Homo sapiens) (Q07817 whole entry): as the sequence (Q07817 whole entry) above

pKi [1] | Activity [7] | Activity [8] | Structure (SMILES) | pKi [2] | Activity [3] | Activity [4] | Activity [5] | Activity [6]
< 4.64 | – | – | CCCC/C=C\CCCCCCCc1cc(O)cc(O)c1C(C)=O | < 4.48 | – | – | – | –
5.49 | – | – | CCCC/C=C\CCCCCc1cccc(O)c1C(=O)O | 5.24 | inactive | – | – | –
5.92 | – | – | CCCCCCCCCCCc1cccc(O)c1C(=O)O | 6.15 | inactive | – | – | –
< 4.64 | – | – | CCCC/C=C\CCCCCc1cc(O)cc(O)c1C(C)=O | < 4.48 | – | – | – | –
< 4.64 | – | – | CCCCCCCCCCCCCc1cccc(O)c1 | < 4.48 | – | – | – | –
6.70 | inactive | inactive | CCCCCCCCCCCCCc1cccc(O)c1C(=O)O [GINKGOLIC ACID 13:0] | 6.70 | inactive | Active | Dose-dependent effect | Active
5.59 | – | – | CC(C)=CCC[C@@H](C)[C@H]1C=C[C@@]2(C(=O)O)[C@H](CC(C)=C[C@@H]2/C=C(\C)C2CCC(C(=O)O)CC2)C1 (some centres undefined) [MEIOGYNIN A] | – | – | – | – | –
< 4.64 | – | – | CCCCCCCCCCCc1cc(O)cc(O)c1C(C)=O | < 4.48 | – | – | – | –
< 4.64 | – | – | CCCCCCCCCc1cccc(O)c1C(=O)O | 4.75 | inactive | – | – | –
4.79 | – | – | O=C(O)c1c(O)cccc1CCCCCCCCc1ccccc1 | 5.43 | inactive | – | – | –
< 4.64 | – | – | CCCC/C=C\CCCCCCCc1cccc(O)c1 | < 4.48 | – | – | – | –
6.52 | – | – | CCCC/C=C\CCCCCCCc1cccc(O)c1C(=O)O | 6.70 | inactive | – | – | –
